Screening results from PubChem.
TRPC6 inhibitor = mouse TRPC6 channel inhibition. HEK293-TRPC6, membrane potential dye, ACh-evoked depolarization; stronger effect = lower value. B-score at 10 µM. 310,000 compounds, 1.1% hits. AID 2553;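 active = B-score under library mean minus 3 SD, initial fluorescence not abnormally high, positive integrated signal ratio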;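 also: B-score derived from integrated fluorescence ratio over the kinetic read; more negative B-score means stronger inhibition of depolarization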
TRPC6 activator = activators of mouse TRPC6 channel; Q61143; B-score at 10 µM; HEK293-TRPC6 membrane potential dye fluorescence; stronger effect = higher value; 310,000 compounds, 0.13% hits;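 active = B-score of the integrated fluorescence ratio above library mean plus 3 SD, and starting fluorescence ratio within library mean plus 5 SD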;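 also: higher score means more depolarization so channel activation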
TRPC4 potent = allosteric potentiators of mouse TRPC4 channel; Q9QUQ5; HEK293 TRPC4beta/mu-opioid, DAMGO EC20, Fluo-4 Ca2+ flux; stronger effect = higher value; B-score at 10 µM; AID 2227; 310,000 compounds, 0.42% hits;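 active = B-score of calcium response area above 5 SD of library B-scores, with initial fluorescence ratio within 5 SD of library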;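 also: B-score of integrated fluorescence ratio over time as area under calcium response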
Target sequence (Q9QUQ5 whole entry, looked up): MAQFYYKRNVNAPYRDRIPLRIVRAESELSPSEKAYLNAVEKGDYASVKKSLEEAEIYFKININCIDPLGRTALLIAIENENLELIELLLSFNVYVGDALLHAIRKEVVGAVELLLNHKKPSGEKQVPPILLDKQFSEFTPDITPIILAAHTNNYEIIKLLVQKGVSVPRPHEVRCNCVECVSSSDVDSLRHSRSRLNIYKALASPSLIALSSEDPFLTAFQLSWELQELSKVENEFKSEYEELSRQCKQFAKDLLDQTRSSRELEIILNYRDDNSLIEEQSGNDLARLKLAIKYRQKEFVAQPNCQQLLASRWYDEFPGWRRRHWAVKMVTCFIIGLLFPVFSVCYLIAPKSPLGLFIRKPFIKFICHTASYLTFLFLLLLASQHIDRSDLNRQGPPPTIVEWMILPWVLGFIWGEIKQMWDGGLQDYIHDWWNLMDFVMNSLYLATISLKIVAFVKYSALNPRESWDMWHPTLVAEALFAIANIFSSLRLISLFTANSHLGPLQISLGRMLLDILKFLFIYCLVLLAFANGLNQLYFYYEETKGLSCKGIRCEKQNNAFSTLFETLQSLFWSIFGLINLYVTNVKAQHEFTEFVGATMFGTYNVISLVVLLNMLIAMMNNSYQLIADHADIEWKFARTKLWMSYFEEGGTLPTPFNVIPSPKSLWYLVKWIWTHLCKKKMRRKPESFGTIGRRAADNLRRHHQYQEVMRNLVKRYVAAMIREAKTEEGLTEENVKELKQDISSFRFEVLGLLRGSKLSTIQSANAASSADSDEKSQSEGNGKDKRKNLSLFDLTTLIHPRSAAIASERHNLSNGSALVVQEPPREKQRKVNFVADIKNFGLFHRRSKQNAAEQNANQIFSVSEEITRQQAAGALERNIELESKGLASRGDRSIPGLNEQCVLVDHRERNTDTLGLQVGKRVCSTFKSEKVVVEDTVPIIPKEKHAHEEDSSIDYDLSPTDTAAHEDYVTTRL
TRPC4 inh = inhibitors of mouse TRPC4 channel. HEK293 TRPC4beta/mu-opioid, DAMGO-evoked Fluo4 calcium flux; stronger effect = lower value. 300,000 compounds, 0.39% hits. B-score at 10 µM. Q9QUQ5;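 active = B-score over 3 SD under the library average, no early fluorescence shift, positive overall ratio signal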
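Assay system: HEK293 cells with stable TRPC4beta plus mu-opioid receptor expression. Dosing: single dose. Measured by: Fluo4 Ca2+ flux fluorescence. Also added: DAMGO in two steps, submaximal then maximal. Read-out: B score from integrated Fluo4 fluorescence ratio.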
TRPC4 agonist = TRPC4 (mouse) channel activation | 310,000 compounds, 0.49% hits | B-score at 10 µM | AID 2237 | HEK293 TRPC4beta/mu-opioid, Fluo4 calcium fluorescence; stronger effect = higher value | Q9QUQ5;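 active = B-score above 5 SD of library B-scores, and initial fluorescence ratio not above library mean plus 5 SD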;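 also: positive B-score marks a calcium rise read as TRPC4 activation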
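system = HEK293 cells stably co-expressing mouse TRPC4beta and mu-opioid receptor | schedule = Fluo4 dye loading 45 min at room temperature, 110 s recording | measure = B-scored integrated calcium fluorescence ratio | signal = Fluo4 calcium-sensitive dye fluorescence, kinetic, 1 Hz baseline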
TRPC4 sel inh 2 = mouse TRPC4 off-target activity of TRPC6 inhibitors, second screen. shares compounds with TRPC6 inhibitor. HEK293 TRPC4/MOR, membrane potential dye fluorescence; channel activated by saturating DAMGO dose. inhibition, % at 10 µM. 920 compounds, 42% hits. AID 2776;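 active = compounds whose fluorescence signal differed from control wells by over 3 SD, either direction, in both duplicate plates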
TRPC4 spec = tests whether TRPC6 inhibitors also affect mouse TRPC4. shares compounds with TRPC6 inhibitor. HEK293 TRPC4/mu-opioid, membrane potential fluorescence. activity change, negative = inhibition, % at 10 µM. 920 compounds, 61% hits;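 active = rise or fall in signal beyond 3 SD of buffer-only wells in both replicate plates, either sign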;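 also: integrated kinetic ratio of fluorescence range over baseline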
HEK293 MPD ctr 2-1 = second counter-screen for TRPC6 inhibitors: parental HEK293 cells; shares compounds with TRPC6 inhibitor; signal change vs control, % at 10 µM; parental HEK293 membrane potential dye fluorescence; maximal acetylcholine challenge after compound addition; 920 compounds, 31% hits;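 active = membrane potential signal moving either way by over 3 SD of the maximum-effect control, in both duplicate plates, meaning non-specific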
HEK293 MPD ctr-1 = counter-screen for TRPC6 inhibitors: effect in parental HEK293 cells | parental HEK293 membrane potential dye fluorescence | 920 compounds, 60% hits | shares compounds with TRPC6 inhibitor | AID 2780 | membrane potential signal change, % at 10 µM;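 active = membrane potential signal shifting up or down by more than 3 SD of buffer-only wells, on both duplicate plates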
HEK293 MPD ctr-2 = counter-screen for TRPC6 modulators: effect in parental HEK293 cells. shares compounds with TRPC6 inhibitor. membrane potential dye fluorescence. membrane potential signal change, % at 10 µM. 2,400 compounds, 51% hits. AID 488924;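 active = membrane potential signal moves up or down beyond 5 SD from buffer-only wells, on both duplicate plates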
HEK293 MPD ctr 2-2 = second counter-screen for TRPC6 modulators: effect in parental HEK293 cells; inhibition, % at 10 µM; AID 488926; 2,400 compounds, 14% hits; membrane potential dye fluorescence; after compound, maximal acetylcholine stimulation; shares compounds with TRPC6 inhibitor;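 active = membrane potential signal drops by more than 5 SD from the mean control signal, in both duplicate plates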;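 also: plate controls were acetylcholine ECmax control wells for no effect and buffer only wells for full effect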
TRPC4/MOR mod = tests whether TRPC6 modulators also affect mouse TRPC4; shares compounds with TRPC6 inhibitor; HEK293 TRPC4/mu-opioid, membrane potential fluorescence; percent change from control (negative = decrease, positive = increase), % at 10 µM; 2,400 compounds, 69% hits; AID 488927;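 active = membrane potential signal moved up or down beyond 5 SD of buffer control wells, in both duplicate plates, actives on both sides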;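 also: plate controls were assay buffer wells for no effect and DAMGO maximal-effect wells for full effect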
TRPC4/MOR inh 2 = mouse TRPC4 off-target activity of TRPC6 modulators, second screen; HEK293 TRPC4/mu-opioid, membrane potential dye fluorescence; stimulated with maximal-effect DAMGO; inhibition, % at 10 µM; shares compounds with TRPC6 inhibitor; 2,400 compounds, 55% hits; AID 488928;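 active = drop in membrane potential signal beyond 5 SD of the control wells in both duplicate plates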;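 also: TRPC4 counter screen for TRPC6 hits run under conditions tuned for TRPC6 not TRPC4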
TRPC6 inh conf = confirmation of mouse TRPC6 inhibitors. shares compounds with TRPC6 inhibitor. HEK293-TRPC6, membrane potential dye, ACh-evoked depolarization. inhibition, % at 10 µM. 3,300 compounds, 43% hits. AID 488960;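 active = fluorescence ratio falls more than 5 SD below the full-stimulation control mean, in both duplicate runs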;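 also: integrated fluorescence ratio of peak minus minimum over baseline after agonist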
TRPC6 act confirm = mouse TRPC6 activator confirmation; HEK293-TRPC6 membrane potential dye fluorescence, FDSS; AID 488961; shares compounds with TRPC6 inhibitor; activation, % at 10 µM; 2,800 compounds, 11% hits;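 active = ratio signal rise beyond 5 SD above unstimulated control wells' mean, seen in both duplicate runs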;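 also: plate controls were buffer EC0 wells for no effect and acetylcholine ECmax response for full effect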
* = called active by the depositor; i = inactive; . = no result shown. Sampled rows, rich in hits. Any-hit rate of the full collection: about 2.3%.

SMILES	TRPC6 inhibitor	TRPC6 activator	TRPC4 potent	TRPC4 inh	TRPC4 agonist	HEK293 MPD ctr-2	HEK293 MPD ctr 2-2	TRPC4/MOR mod	TRPC4/MOR inh 2	TRPC6 inh conf	TRPC6 act confirm	others
CCN1CCN(Cc2ccc(NC(=O)c3cc(NC(=O)c4cnnc5ccccc45)cc(OC)c3)cc2C(F)(F)F)CC1	i	i	i	i	i	.	.	.	.	.	.
COc1ccc(-c2c[n+]3c(n2-c2ccccc2)SCC3)cc1	-8.2*	i	i	i	i	.	.	.	.	63%*	i	TRPC4 sel inh 2=i;TRPC4 spec=-12%*;HEK293 MPD ctr 2-1=-12%*;HEK293 MPD ctr-1=-172%*
O=C(Nc1ccc(Br)cc1)c1ccc(N2C(=O)C3CC=C(Cl)CC3C2=O)cc1 (centres undefined)	i	i	i	i	i	.	.	.	.	.	.
Brc1cc2c(cc1CN1CCc3ccccc3C1)OCO2	-7.3*	i	i	i	i	.	.	.	.	i	i	TRPC4 sel inh 2=i;TRPC4 spec=i;HEK293 MPD ctr 2-1=i;HEK293 MPD ctr-1=i
Fc1cccc(NCc2cn3ccccc3n2)c1	-5.5*	i	i	i	i	i	i	i	i	i	i
CCOc1cccc2sc(N(CCCN(C)C)C(=O)c3ccc(S(=O)(=O)N(CC)Cc4ccccc4)cc3)nc12	i	i	i	i	i	.	.	.	.	.	.
CC1(C)CC(=O)c2cnc(N3CCc4ccccc43)nc2C1	i	i	i	i	i	.	.	.	.	.	.
Nc1[nH]nc2nc(NCc3ccccc3)c3c(c12)CCN(Cc1ccccc1)C3	-5.4*	i	i	i	i	i	i	-16%*	49%*	42%*	i
COC(=O)c1ccc(NC(=O)COc2coc(CN3CCc4ccccc43)cc2=O)cc1	i	i	i	i	i	.	.	.	.	.	.
O=C(O)/C=C/C(=O)c1ccc2c(c1)NC(=O)CO2	i	i	i	i	i	.	.	.	.	.	.
Cc1c(OC(C)C(=O)N2C[C@H]3C[C@@H](C2)c2cccc(=O)n2C3)ccc2c3c(c(=O)oc12)CCC3 (some centres undefined)	-5*	i	i	i	i	96%*	i	12%*	i	i	.
COC(=O)C1CN(C(=O)COc2cccc(C)c2C)c2ccccc2O1 (centres undefined)	-6*	i	i	i	i	98%*	i	14%*	i	i	i
S=c1[nH]nc(CCc2ccccc2)n1Cc1ccccc1	i	i	i	i	i	.	.	.	.	.	.
Cc1cc(C)c(NC(=O)c2ccc(CN3CCc4ccccc4C3)cc2)c(C)c1	i	i	i	i	i	.	.	.	.	.	.
COCCNC(=O)CN(Cc1ccccc1)C(=O)CCC(=O)Nc1nccs1	i	i	i	i	i	.	.	.	.	.	.
CSc1ccccc1NC(=O)c1csc(C)c1	i	i	i	i	i	.	.	.	.	.	.
O=C(CCl)N1CCN2C(=O)c3ccccc3C12c1ccc(Cl)cc1 (centres undefined)	i	i	i	i	i	.	.	.	.	.	.
Cn1c(-c2ccc(F)cc2)cnc1NCc1ccc(C#N)cc1	i	i	i	i	i	.	.	.	.	.	.
O=C(NCc1cccc(F)c1)c1ccc2nc(N3CCOCC3)sc2c1	i	i	i	i	i	.	.	.	.	.	.
OCCN=c1cc(-c2ccccc2)oc2ccc(Cl)cc12	-8.8*	i	i	i	i	.	.	.	.	55%*	i	TRPC4 sel inh 2=67%*;TRPC4 spec=-28%*;HEK293 MPD ctr 2-1=i;HEK293 MPD ctr-1=-356%*
COC(=O)c1ccc(N2CCN(C)CC2)c(NC(=O)c2ccc(Br)o2)c1	-6.7*	i	i	i	142*	-268%*	82%*	-38%*	94%*	74%*	i
O=C(NCCCn1ccnc1)c1cc2cc([N+](=O)[O-])ccc2oc1=O	-5*	i	i	i	i	-83%*	i	-15%*	i	i	i
COc1ccc(C2C(C(N)=O)=C(C)Nc3nc(CCCO)nn32)cc1OC (centres undefined)	-5.9*	i	i	i	i	i	i	i	i	i	i
CCc1ccccc1NS(=O)(=O)c1ccc2[nH]cc(C(=O)NCc3ccco3)c(=O)c2c1	-5*	i	i	i	i	i	i	i	i	i	i
COC(=O)C1(C)NC(c2ccc(OC)cc2)C2C(=O)N(c3ccccc3)C(=O)C21 (centres undefined)	-7.8*	i	i	i	i	.	.	.	.	i	i	TRPC4 sel inh 2=i;TRPC4 spec=i;HEK293 MPD ctr 2-1=i;HEK293 MPD ctr-1=i
Cc1c(NC(=O)C2(c3ccc(Cl)cc3)CCCC2)c(=O)n(-c2ccccc2)n1C	-6.6*	i	i	i	i	.	.	.	.	i	i	TRPC4 sel inh 2=i;TRPC4 spec=i;HEK293 MPD ctr 2-1=i;HEK293 MPD ctr-1=i
CCNc1nc(NCC)n2c(SCC(=O)Nc3ccc(C(F)(F)F)cc3[N+](=O)[O-])nnc2n1	i	i	i	i	i	.	.	.	.	.	.
CCOC(=O)c1c(CN2CCCCC2)n(C)c2cc(Br)c(O)c(CN(C)C)c12	-7.1*	i	i	i	i	-252%*	i	-52%*	58%*	45%*	i
